Data published in ChEMBL document CHEMBL1145492, “Comparison of the phosphorylation of 4'-ethynyl 2',3'-dihydro-3'-deoxythymidine with that of other anti-human immunodeficiency virus thymidine analogs” (Antimicrob Agents Chemother, 2007).

Experiments:
[1] = substrate: Cc1cn([C@H]2C=C[C@@H](COP(=O)(O)O)O2)c(=O)[nH]c1=O; assay: (§1) Activity for human recombinant TMP kinase
In short: (§2)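 Substrate ranges were TMP 6.25–100 μM and analog MPs 6.25–250 μM. Reactions were stopped at various times with TCA and neutralized with trioctylamine/trichlorotrifluoroethane. Km and kcat came from Lineweaver-Burk plots. Relative efficiency is kcat/Km with D4TMP as 100%. Mean ± SD of three experiments.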

[2] = substrate: Cc1cn([C@H]2C[C@H](N=[N+]=[N-])[C@@H](COP(=O)(O)O)O2)c(=O)[nH]c1=O; assay: as §1; in short: as §2
[3] = substrate: Cc1cn([C@H]2C[C@H](O)[C@@H](COP(=O)(O)O)O2)c(=O)[nH]c1=O; assay: as §1; in short: as §2

B1: Thymidylate kinase (Homo sapiens), P23919 (protein)
chain: MAARRGALIVLEGVDRAGKSTQSRKLVEALCAAGHRAELLRFPERSTEIGKLLSSYLQKKSDVEDHSVHLLFSANRWEQVPLIKEKLSQGVTLVVDRYAFSGVAFTGAKENFSLDWCKQPDVGLPKPDLVLFLQLQLADAAKRGAFGHERYENGAFQERALRCFHQLMKDTTLNWKMVDASKSIEAVHEDIRVLSEDAIRTATEKPLGELWK
- Km [1]: 22 µM
- kcat [1]: 0.093 s⁻¹
- Km [2]: 7.6 µM
- kcat [2]: 0.018 s⁻¹
- Km [3]: 8.3 µM
- kcat [3]: 1.8 s⁻¹
